Measured values published in ChEMBL document CHEMBL4038284, “Synthesis of novel quinoline-based 4,5-dihydro-1H-pyrazoles as potential anticancer, antifungal, antibacterial and antiprotozoal agents” (Eur J Med Chem, 2017).
In brackets after ≈: the same amount, converted by molar mass. Activity calls are given as the source filed them. The rule behind the calls is not given here.

How the values were obtained:
NCI-H23 = assay: Growth inhibition of human NCI-H23 cells at 10 uM incubated for 48 hrs by sulforhodamine B assay; type: functional, cell-based
How it was run: (§1)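 NCI 60-line panel, single 10 μM dose. Cells were grown in RPMI-1640 with 5% FBS and 2 mM L-glutamine and pre-incubated 24 h before compound addition (DMSO stock). Exposure was 48 h at 37 °C, 5% CO2. Cells were fixed with cold TCA (10% final), stained with 0.4% SRB, bound dye dissolved in 10 mM Tris base, A515 read. Growth was taken relative to time-zero and untreated control plates.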

Malme-3M = assay: Growth inhibition of human MALME-3M cells at 10 uM incubated for 48 hrs by sulforhodamine B assay; type: functional, cell-based; how it was run: as §1
Cryptococcus neoformans [1] = assay: Growth inhibition of Cryptococcus neoformans ATCC 32264 at 62.5 ug/ml incubated for 48 hrs under dark condition by broth microdilution method relative to control; type: functional; details: ATCC 32264, 48 h, read-out: GI
How it was run: (§2)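 CLSI M27-A3 broth microdilution in RPMI-1640, DMSO ≤1%. Inoculum 1-5 × 10^3 CFU/mL. Incubated 48 h at 30 °C, dark. % inhibition = 100 − (OD405 test − sterility control)/(OD405 growth control − sterility control), with growth and sterility control wells. Triplicate.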

T47D = assay: Growth inhibition of human T47D cells at 10 uM incubated for 48 hrs by sulforhodamine B assay; type: functional, cell-based
How it was run: (§3)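 NCI-60 single-dose screen at 10 µM for 48 h. Cells were grown in RPMI-1640 with 5% FBS and 2 mM L-glutamine and preincubated 24 h before compound. Time-zero plates were TCA-fixed at compound addition. After exposure, cells were TCA-fixed, stained with SRB and read at 515 nm. Percentage growth was calculated against time-zero and untreated-control absorbances.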

Candida albicans [2] = assay: Antifungal activity against Candida albicans ATCC 10231 incubated for 48 hrs under dark condition by broth microdilution method; type: functional; details: ATCC 10231, 48 h
How it was run: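 CLSI M27-A3 broth microdilution in RPMI-1640, DMSO ≤1%, compounds at 250-0.98 µg/mL final. Inoculum 1-5 × 10^3 CFU/mL. Incubated 48 h at 30 °C in a moist dark chamber, read at OD405. MIC80 and MIC50 taken from % inhibition dose-response curves (mean ± SEM, triplicate). Amphotericin B was the positive control.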

RXF 393 = assay: Growth inhibition of human RXF393 cells at 10 uM incubated for 48 hrs by sulforhodamine B assay; type: functional, cell-based; how it was run: as §1
IGROV-1 = assay: Growth inhibition of human IGROV1 cells at 10 uM incubated for 48 hrs by sulforhodamine B assay; type: functional, cell-based; how it was run: as §1
RPMI-8226 = assay: Growth inhibition of human RPMI8226 cells at 10 uM incubated for 48 hrs by sulforhodamine B assay; type: functional, cell-based; how it was run: as §1
NCI/ADR-RES = assay: Growth inhibition of human NCI/ADR-RES cells at 10 uM incubated for 48 hrs by sulforhodamine B assay; type: functional, cell-based; how it was run: as §1
SNB-19 = assay: Growth inhibition of human SNB19 cells at 10 uM incubated for 48 hrs by sulforhodamine B assay; type: functional, cell-based; how it was run: as §3
Staphylococcus aureus = assay: Antibacterial activity against vancomycin-intermediate Staphylococcus aureus after 24 hrs by resazurin dye based microdilution assay; type: functional
How it was run: (§4)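 MIC taken as the lowest concentration giving visible inhibition and/or by resazurin (1 mg/mL). Gentamicin was the control. Run in duplicate, repeated at least three times.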

Candida albicans [3] = assay: Growth inhibition of Candida albicans ATCC 10231 at 7.8 ug/ml incubated for 48 hrs under dark condition by broth microdilution method relative to control; type: functional; details: ATCC 10231, 48 h, read-out: GI; how it was run: as §2
HCT-116 = assay: Growth inhibition of human HCT116 cells at 10 uM incubated for 48 hrs by sulforhodamine B assay; type: functional, cell-based
How it was run: (§5)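 NCI 60-cell-line screen at a single 10 µM dose. Cells in RPMI-1640 with 5% FBS and 2 mM L-glutamine, pre-incubated 24 h, then treated for 48 h at 37 °C. TCA fixation, sulforhodamine B staining, absorbance at 515 nm. Percentage growth calculated against time-zero and untreated controls.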

A549 = assay: Growth inhibition of human A549/ATCC cells at 10 uM incubated for 48 hrs by sulforhodamine B assay; type: functional, cell-based; how it was run: as §5
SK-MEL-2 = assay: Growth inhibition of human SK-MEL-2 cells at 10 uM incubated for 48 hrs by sulforhodamine B assay; type: functional, cell-based; how it was run: as §3
K562 = assay: Growth inhibition of human K562 cells at 10 uM incubated for 48 hrs by sulforhodamine B assay; type: functional, cell-based; how it was run: as §1
SR = assay: Growth inhibition of human SR cells at 10 uM incubated for 48 hrs by sulforhodamine B assay; type: functional, cell-based; how it was run: as §3
Hs-578T = assay: Growth inhibition of human Hs578T cells at 10 uM incubated for 48 hrs by sulforhodamine B assay; type: functional, cell-based; how it was run: as §1
MDA-MB-231 = assay: Growth inhibition of human MDA-MB-231 cells at 10 uM incubated for 48 hrs by sulforhodamine B assay; type: functional, cell-based; how it was run: as §1
Klebsiella pneumoniae = assay: Antibacterial activity against carbapenemase positive Klebsiella pneumoniae BAA 1705 after 24 hrs by resazurin dye based microdilution assay; type: functional; details: BAA 1705, 24 h; how it was run: as §4
TK-10 = assay: Growth inhibition of human TK10 cells at 10 uM incubated for 48 hrs by sulforhodamine B assay; type: functional, cell-based; how it was run: as §3
HL-60(TB) = assay: Growth inhibition of human HL-60(TB) cells at 10 uM incubated for 48 hrs by sulforhodamine B assay; type: functional, cell-based
How it was run: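 NCI 60-line single-dose screen at 10 μM, 48 h. Cells in RPMI-1640 with 5% FBS and 2 mM L-glutamine at 37 °C, 5% CO2. Growth measured by TCA fixation and SRB staining (515 nm), relative to time-zero and untreated control wells.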

SF-295 = assay: Growth inhibition of human SF295 cells at 10 uM incubated for 48 hrs by sulforhodamine B assay; type: functional, cell-based; how it was run: as §1
Candida albicans [4] = assay: Growth inhibition of Candida albicans ATCC 10231 at 3.4 ug/ml incubated for 48 hrs under dark condition by broth microdilution method relative to control; type: functional; details: ATCC 10231, 48 h, read-out: GI
KM12 = assay: Growth inhibition of human KM12 cells at 10 uM incubated for 48 hrs by sulforhodamine B assay; type: functional, cell-based; how it was run: as §1
NCI-H460 = assay: Growth inhibition of human NCI-H460 cells at 10 uM incubated for 48 hrs by sulforhodamine B assay; type: functional, cell-based; how it was run: as §1
Cryptococcus neoformans [5] = assay: Growth inhibition of Cryptococcus neoformans ATCC 32264 at 3.4 ug/ml incubated for 48 hrs under dark condition by broth microdilution method relative to control; type: functional; details: ATCC 32264, 48 h, read-out: GI
Candida albicans [6] = assay: Growth inhibition of Candida albicans ATCC 10231 at 15.62 ug/ml incubated for 48 hrs under dark condition by broth microdilution method relative to control; type: functional; details: ATCC 10231, 48 h, read-out: GI; how it was run: as §2
MCF7 = assay: Growth inhibition of human MCF7 cells at 10 uM incubated for 48 hrs by sulforhodamine B assay; type: functional, cell-based; how it was run: as §1

| Compound | growth inhibition (GI) (NCI-H23) | growth inhibition (GI) (Malme-3M) | inhibition of growth at 62.5 µg/mL (Cryptococcus neoformans [1]) [%] | growth inhibition (GI) (T47D) | MIC50 (Candida albicans [2]) [µg/mL] | MIC80 (Candida albicans [2]) [µg/mL] | growth inhibition (GI) (RXF 393) | growth inhibition (GI) (IGROV-1) | growth inhibition (GI) (RPMI-8226) | growth inhibition (GI) (NCI/ADR-RES) | growth inhibition (GI) (SNB-19) | MIC (Staphylococcus aureus) [µg/mL] | inhibition of growth at 7.8 µg/mL (Candida albicans [3]) [%] | growth inhibition (GI) (HCT-116) | growth inhibition (GI) (A549) | growth inhibition (GI) (K562) | growth inhibition (GI) (SR) | growth inhibition (GI) (Hs-578T) | growth inhibition (GI) (MDA-MB-231) | MIC (Klebsiella pneumoniae) [µg/mL] | other results |
| --- | --- | --- | --- | --- | --- | --- | --- | --- | --- | --- | --- | --- | --- | --- | --- | --- | --- | --- | --- | --- | --- |
| COc1cc(C2=NN(c3ccc(Cl)cc3)C(c3cccc(Nc4ccnc5cc(Cl)ccc45)c3)C2)cc(OC)c1OC (stereo not drawn) | inactive | inactive | 17.1 | inactive | ≥ 250 | ≥ 250 | inactive | inactive | inactive | inactive | inactive | > 1000 | 4.21 | inactive | inactive | inactive | inactive | inactive | inactive | > 1000 | growth inhibition (GI) (SK-MEL-2): inactive; growth inhibition (GI) (TK-10): inactive; growth inhibition (GI) (HL-60(TB)): inactive; growth inhibition (GI) (SF-295): inactive; inhibition of growth at 3.4 µg/mL (Candida albicans [4]): 2.27%; growth inhibition (GI) (KM12): inactive; growth inhibition (GI) (NCI-H460): inactive; inhibition of growth at 3.4 µg/mL (Cryptococcus neoformans [5]): 8.08%; inhibition of growth at 15.62 µg/mL (Candida albicans [6]): 8.02%; growth inhibition (GI) (MCF7): inactive |
| O=CN1N=C(c2ccc(Cl)cc2)CC1c1cccc(Nc2ccnc3cc(Cl)ccc23)c1 (stereo not drawn) | Active | Active | 59.7 | Active | 250 (≈ 542 µM) | ≥ 250 | Active | Active | Active | Active | Active | > 1000 | 12 | Active | Active | Active | Active | Active | Active | > 1000 | growth inhibition (GI) (TK-10): Active; growth inhibition (GI) (HL-60(TB)): Active; growth inhibition (GI) (SF-295): Active; inhibition of growth at 3.4 µg/mL (Candida albicans [4]): 9.81%; growth inhibition (GI) (KM12): Active; growth inhibition (GI) (NCI-H460): Active; inhibition of growth at 3.4 µg/mL (Cryptococcus neoformans [5]): 37.7%; inhibition of growth at 15.62 µg/mL (Candida albicans [6]): 22.7%; growth inhibition (GI) (MCF7): Active |
| COc1ccc(C(=O)/C=C/c2cccc(Nc3ccnc4cc(Cl)ccc34)c2)cc1 | Active | Active | 13.9 | Active | 250 (≈ 603 µM) | ≥ 250 | Active | Active | Active | Active | Active | > 1000 | 12.5 | Active | Active | Active | Active | Active | Active | > 1000 | growth inhibition (GI) (TK-10): Active; growth inhibition (GI) (HL-60(TB)): Active; growth inhibition (GI) (SF-295): Active; inhibition of growth at 3.4 µg/mL (Candida albicans [4]): 5.88%; growth inhibition (GI) (KM12): Active; growth inhibition (GI) (NCI-H460): Active; inhibition of growth at 3.4 µg/mL (Cryptococcus neoformans [5]): 0%; inhibition of growth at 15.62 µg/mL (Candida albicans [6]): 26.8%; growth inhibition (GI) (MCF7): Active |
